# Experimental data published in ChEMBL document CHEMBL3112476, “Inhibition of IκB kinase-β and IκB kinase-α by heterocyclic adamantyl arotinoids” (Bioorg Med Chem, 2014).
# Experiments:
# [1] = target: T1, Inhibitor of nuclear factor kappa-B kinase subunit alpha (Homo sapiens) (UniProt O15111); experiment: Inhibition of recombinant IKKalpha (unknown origin) using ulight-IkappaomegaBalpha as substrate at 20 uM after 2 hrs by LANCE ultra TR-FRET assay relative to control
# T1 sequence (whole entry): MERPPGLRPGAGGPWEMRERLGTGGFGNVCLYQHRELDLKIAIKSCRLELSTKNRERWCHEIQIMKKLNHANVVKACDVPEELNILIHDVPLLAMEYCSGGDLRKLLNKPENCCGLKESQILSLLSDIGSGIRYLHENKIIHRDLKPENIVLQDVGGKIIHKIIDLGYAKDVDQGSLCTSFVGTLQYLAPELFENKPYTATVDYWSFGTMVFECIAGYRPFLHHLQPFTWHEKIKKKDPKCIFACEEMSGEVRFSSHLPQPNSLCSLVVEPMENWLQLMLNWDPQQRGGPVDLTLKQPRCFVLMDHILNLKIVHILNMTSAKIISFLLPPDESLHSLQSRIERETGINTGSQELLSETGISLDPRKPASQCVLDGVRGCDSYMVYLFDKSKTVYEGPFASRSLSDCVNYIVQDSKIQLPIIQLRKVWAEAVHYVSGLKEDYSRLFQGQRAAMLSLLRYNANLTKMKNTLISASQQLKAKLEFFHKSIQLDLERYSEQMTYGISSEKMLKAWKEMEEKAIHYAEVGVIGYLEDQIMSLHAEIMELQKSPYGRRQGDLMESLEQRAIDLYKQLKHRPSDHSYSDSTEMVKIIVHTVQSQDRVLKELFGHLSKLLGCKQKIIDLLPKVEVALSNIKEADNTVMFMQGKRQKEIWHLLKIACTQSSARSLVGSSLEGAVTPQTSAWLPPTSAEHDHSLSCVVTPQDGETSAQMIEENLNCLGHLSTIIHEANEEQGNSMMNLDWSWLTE
# Summary of the method: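 Recombinant IKKα (4 nM), IKKβ (1 nM) or IKKε (2 nM) in 50 mM Hepes pH 7.4, 10 mM MgCl2, 1 mM EGTA, 2 mM DTT, 0.01% Tween-20. Substrate was 50 nM ULight-IκBα (IKKα/β) or ULight-rpS6 (IKKε); ATP was 1.25 µM (α/β) or 5 µM (ε). Compound was tested at 20 µM. Incubation was 1 h (IKKβ) or 2 h (IKKα/ε) at room temperature, stopped with 20 mM EDTA plus 2 nM Eu-anti-phospho antibody, then TR-FRET 665/615 nm. Results are percent inhibition versus solvent; 3–4 experiments, triplicate.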
# [2] = Cytotoxicity against human Jurkat T cells assessed as cell viability at 4 uM after 24 hrs by CellTiter-Glo assay relative to control; assay type: functional; conditions: read-out: Activity
# Summary of the method: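 Jurkat cells in 0.5% FBS RPMI were exposed to 4 µM compound or 0.1% DMSO for 24 h. Viability was read as ATP by CellTiter-Glo luminescence and expressed as percent of solvent control; below 60% counted as cell killing. Data: three experiments, triplicate.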
# Jurkat = experiment: Induction of apoptosis in human Jurkat cells assessed as activation of DEVDase at 5 uM after 4 hrs by fluorometric assay relative to control; assay type: functional
# Summary of the method: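 Jurkat cells (20,000/well, 0.5% FBS RPMI) were treated 4 h with 5 µM compound and lysed 15 min in PIPES pH 7 buffer with NP-40, cytochalasin B and protease inhibitors. An equal volume of 2× caspase buffer containing 100 µM Ac-DEVD-AFC was added. AFC fluorescence (ex 390/em 510 nm) was read every 2 min for 1 h at 37 °C; the linear slope was taken as activity, expressed as fold over DMSO control. Data: 2 experiments, triplicate.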
# [3] = target: T2, Inhibitor of nuclear factor kappa-B kinase subunit epsilon (Homo sapiens) (UniProt Q14164); experiment: Inhibition of recombinant IKKepsilon (unknown origin) using ulight-rpS6 as substrate at 20 uM after 2 hrs by LANCE ultra TR-FRET assay relative to control
# T2 sequence (whole entry): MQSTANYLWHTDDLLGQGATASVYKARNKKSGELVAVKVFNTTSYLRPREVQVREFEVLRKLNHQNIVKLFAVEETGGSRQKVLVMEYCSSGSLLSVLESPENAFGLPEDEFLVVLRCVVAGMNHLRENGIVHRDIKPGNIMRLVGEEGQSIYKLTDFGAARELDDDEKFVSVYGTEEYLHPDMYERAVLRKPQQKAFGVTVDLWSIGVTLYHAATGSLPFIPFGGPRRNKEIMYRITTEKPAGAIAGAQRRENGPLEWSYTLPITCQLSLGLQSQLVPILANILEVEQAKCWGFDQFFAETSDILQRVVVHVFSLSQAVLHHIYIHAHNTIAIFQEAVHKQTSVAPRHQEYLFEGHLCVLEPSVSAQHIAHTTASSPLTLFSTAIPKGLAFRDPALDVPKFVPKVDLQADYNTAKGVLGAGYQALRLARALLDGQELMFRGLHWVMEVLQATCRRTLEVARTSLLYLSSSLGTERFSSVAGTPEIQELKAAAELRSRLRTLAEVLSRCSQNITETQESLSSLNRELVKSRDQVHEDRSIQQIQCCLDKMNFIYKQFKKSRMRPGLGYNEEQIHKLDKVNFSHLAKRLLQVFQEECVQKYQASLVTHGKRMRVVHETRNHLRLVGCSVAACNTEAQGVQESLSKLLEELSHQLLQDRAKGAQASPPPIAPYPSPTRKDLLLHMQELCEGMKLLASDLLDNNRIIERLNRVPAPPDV
# [4] = target: T3, Retinoic acid receptor alpha (Homo sapiens) (UniProt P10276); experiment: Antagonist activity at Gal4-fused RARalpha (unknown origin) transfected in HEK293 cells assessed as ATRA-induced transcriptional activity at 4 uM by luciferase/beta-galactosidase reporter gene assay relative to ATRA-treated control; assay type: cell-based; design: scale not given: the % may be the effect or the level left
# T3 sequence (whole entry): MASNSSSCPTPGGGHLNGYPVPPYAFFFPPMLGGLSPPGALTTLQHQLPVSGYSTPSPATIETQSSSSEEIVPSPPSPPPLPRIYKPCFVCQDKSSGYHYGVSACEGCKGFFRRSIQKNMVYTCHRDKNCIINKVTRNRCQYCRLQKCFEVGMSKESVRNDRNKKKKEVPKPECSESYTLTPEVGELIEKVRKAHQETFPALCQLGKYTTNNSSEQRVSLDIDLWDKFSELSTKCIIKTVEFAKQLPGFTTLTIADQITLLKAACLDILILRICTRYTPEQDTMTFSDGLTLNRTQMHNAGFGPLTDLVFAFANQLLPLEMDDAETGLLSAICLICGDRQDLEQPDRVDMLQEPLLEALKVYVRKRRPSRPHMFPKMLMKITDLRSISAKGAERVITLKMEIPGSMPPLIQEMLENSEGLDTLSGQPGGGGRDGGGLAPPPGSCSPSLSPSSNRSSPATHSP
# Summary of the method: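 Same Gal4-RARα HEK-293 UAS-luciferase system, stimulated with 0.1 µM atRA alone or with 4 µM compound (40-fold molar excess); 1 µM UVI2024 served as control antagonist. Background-subtracted luciferase was normalized to β-galactosidase and given as percent of atRA-stimulated cells. Data: 2–3 experiments, triplicate.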
smiles,measurement,setting,value
COCCOCOc1ccc(-c2ncc(-c3ccc(C(=O)O)cc3)nc2OC)cc1C12CC3CC(CC(C3)C1)C2,inhibition,[1],23.8%
same,viability at 4 µM,[2],91.4%
same,fold change (FC),Jurkat,2.5
same,inhibition,[3],18.8%
same,Activity,[4],109%
Cc1cc(O)c(C23CC4CC(CC(C4)C2)C3)cc1-c1ccc(CC(=O)O)cc1Cl,inhibition,[1],26.9%
same,viability at 4 µM,[2],45.8%
same,fold change (FC),Jurkat,1.8
same,inhibition,[3],8.5%
same,Activity,[4],79.7%
CC(=O)NCCCOc1cc(/C=C/C(=O)O)ccc1-c1cc(C23CC4CC(CC(C4)C2)C3)c(O)cc1C,inhibition,[1],2.3%
same,viability at 4 µM,[2],28%
same,fold change (FC),Jurkat,6.3
same,inhibition,[3],5.2%
same,Activity,[4],70%
O=C(O)c1ccc(-c2cnc(-c3ccc(O)c(C45CC6CC(CC(C6)C4)C5)c3)s2)cc1,inhibition,[1],85.3%
same,viability at 4 µM,[2],6%
same,fold change (FC),Jurkat,81.4
same,inhibition,[3],11.6%
same,Activity,[4],66.2%
COc1nc(-c2ccc(C(=O)O)cc2)cnc1-c1ccc(O)c(C23CC4CC(CC(C4)C2)C3)c1,inhibition,[1],78.5%
same,viability at 4 µM,[2],14.9%
same,fold change (FC),Jurkat,42.6
same,inhibition,[3],26.1%
same,Activity,[4],95.4%
COCCOCOc1ccc(-c2ncc(/C=C/C(=O)O)nc2OC)cc1C12CC3CC(CC(C3)C1)C2,inhibition,[1],4.2%
same,viability at 4 µM,[2],94.9%
same,fold change (FC),Jurkat,0.2
same,inhibition,[3],9.4%
same,Activity,[4],78.7%
Cc1cc(O)c(C23CC4CC(CC(C4)C2)C3)cc1-c1ncc(-c2ccc(C(=O)O)cc2)s1,inhibition,[1],87.9%
same,viability at 4 µM,[2],39%
same,fold change (FC),Jurkat,12.1
same,inhibition,[3],0%
same,Activity,[4],33.2%
COCCOCOc1cc(C)c(-c2ccc3cc(C(=O)O)ccc3c2Cl)cc1C12CC3CC(CC(C3)C1)C2,inhibition,[1],33.9%
same,viability at 4 µM,[2],33.1%
same,fold change (FC),Jurkat,12.4
same,inhibition,[3],13.7%
same,Activity,[4],82.7%
COCCOCOc1ccc(-c2ncc(-c3ccc(C(=O)O)cc3)s2)cc1C12CC3CC(CC(C3)C1)C2,inhibition,[1],82.9%
same,viability at 4 µM,[2],74.5%
same,fold change (FC),Jurkat,9.8
same,inhibition,[3],25.3%
same,Activity,[4],92.4%
COCCOCOc1ccc(-c2ncc(/C=C/C(=O)O)s2)cc1C12CC3CC(CC(C3)C1)C2,inhibition,[1],4.5%
same,viability at 4 µM,[2],103%
same,fold change (FC),Jurkat,0.6
same,inhibition,[3],14.3%
same,Activity,[4],94.2%
COCCOCOc1cc(C)c(-c2ncc(/C=C/C(=O)O)s2)cc1C12CC3CC(CC(C3)C1)C2,inhibition,[1],29.2%
same,viability at 4 µM,[2],96.1%
same,fold change (FC),Jurkat,1.6
same,inhibition,[3],11.1%
same,Activity,[4],75.3%
COCCOCOc1cc(C)c(-c2ncc(-c3ccc(C(=O)O)cc3)s2)cc1C12CC3CC(CC(C3)C1)C2,inhibition,[1],73.3%
same,viability at 4 µM,[2],59.5%
same,fold change (FC),Jurkat,4.9
same,inhibition,[3],17%
same,Activity,[4],61.6%
COCCOCOc1cc(C)c(-c2ccc(CC(=O)O)cc2Cl)cc1C12CC3CC(CC(C3)C1)C2,inhibition,[1],42.3%
same,viability at 4 µM,[2],86.8%
same,fold change (FC),Jurkat,2.6
same,inhibition,[3],0%
same,Activity,[4],74.1%
Cc1cc(O)c(C23CC4CC(CC(C4)C2)C3)cc1-c1ncc(/C=C/C(=O)O)s1,inhibition,[1],46.6%
same,viability at 4 µM,[2],92.3%
same,fold change (FC),Jurkat,1.5
same,inhibition,[3],0%
same,Activity,[4],87.3%
COc1nc(/C=C/C(=O)O)cnc1-c1ccc(O)c(C23CC4CC(CC(C4)C2)C3)c1,inhibition,[1],17.9%
same,viability at 4 µM,[2],60.9%
same,fold change (FC),Jurkat,3.1
same,inhibition,[3],7.8%
same,Activity,[4],93.2%
Cc1cc(O)c(C23CC4CC(CC(C4)C2)C3)cc1-c1ccc(/C=C/C(=O)O)cc1Cl,inhibition,[1],23.7%
same,viability at 4 µM,[2],34.1%
same,fold change (FC),Jurkat,0.8
same,inhibition,[3],11.9%
same,Activity,[4],67.1%
COCCOCOc1cc(C)c(-c2ccc(/C=C/C(=O)O)cc2Cl)cc1C12CC3CC(CC(C3)C1)C2,inhibition,[1],13.5%
same,viability at 4 µM,[2],83.7%
same,fold change (FC),Jurkat,1.3
same,inhibition,[3],2.9%
same,Activity,[4],61.5%
COc1nc(/C=C/C(=O)O)cnc1-c1cc(C23CC4CC(CC(C4)C2)C3)c(O)cc1C,inhibition,[1],50.1%
same,viability at 4 µM,[2],70.9%
same,fold change (FC),Jurkat,2.6
same,inhibition,[3],6.7%
same,Activity,[4],89%
